ChEMBL document CHEMBL4513216, “Probing the Open Global Health Chemical Diversity Library for Multistage-Active Starting Points for Next-Generation Antimalarials” (ACS Infect Dis, 2020)

experiment: Toxicity liver stage against HepG2, at 10uM; format: cell-based; set-up: test concentration 10 uM, cell line HepG2-A16-CD81EGFP; details: human, HepG2-A16-CD81EGFP cells; read-out: INHIBITION
In short: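 Uninfected HepG2-A16-CD81EGFP cells, 3 × 10^3 per well, 1536-well, plated on prespotted compound at 10 μM final, parasite-free screening media added to match infected plates; puromycin 10 μM positive, DMSO 0.5% negative; run in parallel with 48 h PbLuc assay at 37 °C, 5% CO2; viability by CellTiter-Glo luminescence, normalized to controls.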

SMILES	cytotoxicity at 10 µM [%]
O=C(CN1CCCc2c(F)cc(Br)cc21)N1CCN(C(=O)C2CC2)CC1	-5.06
Cc1ccnc(N2CCCC(c3noc(C(C)C)n3)C2)n1 (stereo not given)	21.9
Cc1cc(C[C@@H]2CCC[C@H]2NCc2cccc(F)c2F)on1	-0.474
CCc1nc(NCCc2nc(C)c(C)s2)c2cnn(C)c2n1	6.31
Cc1nn(C)c2nc(N(Cc3nccs3)C3CC3)sc12	-45.9
Cc1n[nH]c(C)c1CC(=O)N1CC[C@@](C)(O)[C@H](Oc2ccccc2)C1	2.85
Cn1nccc1CN1CCCC(COc2ccccc2F)C1 (stereo not given)	-9.54
Cc1nn(C)c(C)c1CC(=O)N1CCCC(n2cccn2)C1 (stereo not given)	-13.7
CCCc1n[nH]c(C2CN(CCC(F)(F)F)CCO2)n1 (stereo not given)	-13.9
CCn1cc(Cl)c(C(=O)NCCOC)n1	7.05
O=C1N(c2ccsc2)CCC12CCCN(c1ncc(F)cn1)C2 (stereo not given)	-105
O=C(Nc1ccc(-c2csnn2)cc1)NC(CCO)C1CC1 (stereo not given)	15.6
c1ncn(Cc2nnc(C3CCN(CC4CC4)CC3)n2C2CC2)n1	5.2
Cc1cc(C)n(CCNC(=O)c2cc(C3CC3)n[nH]2)n1	7.39
OC1(Cn2ccc3ncccc32)CCN(Cc2cccnc2)CC1	5.72
CCCOc1ccc2c(c1)OCC(CNC1CCc3ncnn3C1)=C2 (stereo not given)	-6.63
O=C(NCCNc1ccccn1)Nc1cc(C(F)(F)F)c[nH]c1=O	-16.5
Cc1ccccc1N1CC2(CCN(S(=O)(=O)C3CC3)C2)CC1=O (stereo not given)	3.12
COCCN1CCN(C(=O)c2ccncc2F)Cc2cccnc21	10
CS(=O)(=O)c1ccc(OCCNCc2c(F)cccc2F)cc1	-7.12
CCOc1cccc(C(=O)Nc2ccncc2)c1	8.59
Cc1csc(CN(C)C2CCN(c3sccc3C#N)C2=O)n1 (stereo not given)	5.44

SMILES	cytotoxicity at 10 µM [%]
CCOc1cc(C(=O)n2cccn2)cc(OCC)c1OCC	2.83
Cc1cc(C)c2ncc(C#N)c(N3CCS(=O)(=O)CC3)c2c1	-8.17
COc1ccc(CC(=O)N2CC[C@@H]3NC(=O)CC[C@@H]32)cc1	-1.89
CC(C)c1nn(C)c(N2CCOCC2)c1CNC(C)c1ccccn1 (stereo not given)	-6.56
Cc1nc2c(c(=O)n1C)CN(C(=O)C1CCCN(C(=O)N(C)C)C1)C2 (stereo not given)	-5.18
CCN(C(=O)CN1CCCC1c1ccc(F)cc1)c1ccccc1C (stereo not given)	5.42
CO[C@H]1CCN(C2CCOCC2)C[C@@H]1Cc1ccccc1	3.11
CC(=O)N[C@@H]1CN(C(=O)c2csc(C(C)C)n2)C[C@H]1C(C)C	-6.71
CN(C)C(=O)CN1C[C@H]2CCN(C(=O)C3CCCO3)CC[C@H]2S1(=O)=O (stereo not given in full)	20.6
CC(C)c1cc(N(C)Cc2noc(C3CCCC3)n2)n2nccc2n1	-0.0395
O=C(NCCCNC(=O)c1ccccc1)Nc1ccc(F)cc1F	5.55
CCOCC(O)CN1CCN(C(=O)Cc2ccccc2Cl)CC1 (stereo not given)	-1.19
COc1cccc(CN(C)C(=O)CCC(=O)c2ccccc2)c1OC	-3.62
c1ccc(N2CCOC3(CCCN(c4nncs4)C3)C2)nc1 (stereo not given)	9.17
O=C([C@@H]1C[C@@H]2CCN(Cc3ccco3)C[C@H]2O1)N1CCCO1	4.78
O=C(Nc1cccc(OCc2cccc(F)c2)c1)C1COCCO1 (stereo not given)	8.06
CCOCC1CN(C(=O)C2CCOCC2)Cc2cnn(C)c21 (stereo not given)	-1.05
CCN(Cc1ccc2c(c1)OCO2)Cc1nc(C)no1	-6.49
NC(=O)CN(C(=O)c1c[nH]c2ncccc12)C1CCCC1	0.441
Cc1cc(CNC(=O)N2CCN(c3nc(C)c(C)s3)CC2)no1	-1.01
CCCc1nc(C(C)(C)NC(=O)C2CC(=O)N(CC)C2)no1 (stereo not given)	3.51
Cc1cccc(C2CCCCCN2Cc2cn(C)nc2C)c1 (stereo not given)	-1.17

SMILES	cytotoxicity at 10 µM [%]
O=C(c1ncoc1C1CCCO1)N1CCCC2(CCCCC2)C1 (stereo not given)	-5.14
CCCN1CCC(Nc2nc(C)ns2)CC1	-8.92
CC(=O)N1CCCC1c1cccc(NCc2ccccc2F)n1 (stereo not given)	-13.8
NC(=O)C1CCN(C(=O)c2ccc(Sc3ccccn3)cc2)CC1	9.48
CCOCCc1nc(CCc2ccccc2)n[nH]1	10.3
O=C(c1cncc(N2CCC3(CC2)NCCNC3=O)n1)N1CCCCC1	-2.4
O=C(N[C@@H]1CN(Cc2ccc(F)cc2)C[C@H]1O)c1cscn1	-11.7
COC1(CNC(=O)c2cccc(C#N)c2)CCSC1 (stereo not given)	-7.93
O=C(CCNC(=O)c1ccoc1)Nc1ccc(F)cc1F	-6.44
CCc1nc2n(n1)CC(NCc1noc(-c3ccccc3)n1)CC2 (stereo not given)	-10.6
Cc1n[nH]c(C)c1Sc1ccccc1NC(=O)N1CCCC(C(N)=O)C1 (stereo not given)	-7.59
COc1ccc2cc(NC(=O)CCNc3nc(C)cc(C)n3)cnc2c1	-48.9
COCCNC(=O)N1CCN(C(C)C(=O)NC(C)C)CC1 (stereo not given)	10.6
COC(=O)CN(C(=O)c1ccc(-n2ccnc2)cc1)C1CCCC1	-7.28
COc1ccc(CNCC2CN(C3CC3)CCO2)cc1OC (stereo not given)	-17
COc1ncc(NCc2ccc(C#N)cc2)cc1C(N)=O	0.217
O=C(NCc1cc(Cl)ccn1)NCc1ccco1	8.5
COc1ccc(OCc2noc(CN(C)C3CCS(=O)(=O)C3)n2)cc1 (stereo not given)	12.5
Fc1ccc2[nH]c(C3CCCN3Cc3c[nH]cn3)nc2c1 (stereo not given)	0.786
Cn1ccnc1CN1CCC2(CC1)COCCN(S(C)(=O)=O)C2	3.39
CC(C)NC(=O)N1CCc2ncnc(-c3ccncc3)c2CC1	-0.736
COCCN1CC[C@@H]2OC[C@H](C(=O)NCc3cccs3)C[C@@H]2C1	2.7

SMILES	cytotoxicity at 10 µM [%]
CC(CN1CCCC1=O)NC(=O)Nc1cccnc1-n1cccn1 (stereo not given)	-170
O=C1CCCN1CCC1CCN(C2CCC3(CCNCC3)CC2)CC1	10.9
Cc1nn(C)c(C)c1NC(=O)CNc1ccc(F)c(C(F)(F)F)c1	0.0371
Cn1nc(C(=O)NCc2ccccc2C(F)(F)F)c2c1CCS(=O)(=O)C2	5.37
CN(C)c1cc2c(nn1)CCN(C(=O)C1Cc3ccccc3S1)C2 (stereo not given)	-9.52
CCc1nnc2n1CCN(C(C(=O)NC1CC1)c1ccccc1)C2 (stereo not given)	-7.07
CCN1CCCC1CNC(=O)CCSc1ccc2c(c1)OCCO2 (stereo not given)	-1.58
CCOc1cccc(CCNC(=O)Cc2ccn[nH]2)n1	-27.2
CCc1c(C)nn2c(O)cc(C3CCN(C(=O)c4ccn(C)n4)C3)nc12 (stereo not given)	7.92
CCc1nc(CN(C)C(=O)NC(C)c2cccc(NC(C)=O)c2)cs1 (stereo not given)	-4.85
CN1CCOC[C@H]1c1nc(-c2cccnc2)c[nH]1	-0.405
Cn1cc(Nc2cccc(C(=O)N(CC(N)=O)C3CCCC3)c2)cn1	-1.78
Cc1c[nH]c(CN2CCCCC2CCn2cccn2)c(C)c1=O (stereo not given)	3.69
Cc1nc(CN2CCCN(C(=O)c3cccnc3O)CC2)cs1	-8.51
Cc1ccc(C)c(S(=O)(=O)CCN2CCc3c(ncn3C)C2)c1	-12.5
CCNC(=O)NC(=O)CN1CCC(c2cccc(F)c2)C1 (stereo not given)	-9.45
Cc1noc2ncnc(NC(CC(C)(C)C)c3cccnc3)c12 (stereo not given)	1.41
Cc1n[nH]c(C)c1NC(=O)CN1CCc2c(nc(C3CC3)n2C)C1	-3.15
c1cc(N2CCC3(COCc4cnc(NCC5CC5)nc43)C2)ncn1 (stereo not given)	6.27
COc1ccc(CN2C[C@@H]3COC[C@@H](N4CCN(C)CC4)[C@@H]3C2)cc1	-103
CCOC(C)c1noc(CN2CCN(c3ccncc3)CC2)n1 (stereo not given)	-10.6
CC(=O)N1CCCC(c2nc(-c3ccccc3)c[nH]2)C1 (stereo not given)	6.48

SMILES	cytotoxicity at 10 µM [%]
Cn1ccc2cc(C(=O)Nc3nc[nH]n3)ccc21	1.69
Cc1csc(N2CCCN(C3Cc4ccccc4C3)CC2)n1	10.3
O=C(CN1CCc2ccccc2C1)NCc1ccco1	6.32
COc1ccc(CC(=O)N2CC[C@@]3(O)CCNC[C@H]3C2)c(OC)c1	4.26
COC(=O)C(NC(=O)c1cc(F)cc(F)c1)c1cccnc1 (stereo not given)	-39.1
CCC(C)N(C)CCNC(=O)c1ccccc1OCCOC (stereo not given)	0.386
Cc1ccc2oc(C(=O)N3CCC(C(=O)N4CCCC4)CC3)cc2n1	-1.35
Cc1noc([C@@]23CCO[C@@H]2CCN(C(=O)CN(C)C)C3)n1	10.1
O=C(NCC(F)(F)F)c1ccc(-c2ccco2)[nH]c1=O	-21.6
CCc1noc(C2CCCCN2C(=O)c2ccc3c(c2)OCO3)n1 (stereo not given)	1.75
O=C(c1ccc(-n2ccnn2)cc1)N(CC1CC1)c1cccnc1	22.5
Cc1ccc(NS(=O)(=O)c2cccc(C#N)c2)c(CN(C)C)c1	-4.97
COCc1ncn(Cc2nc(-c3ccc(OC)cc3F)oc2C)n1	-92.7
O=S(=O)(c1cccs1)N1CCN2C[C@H](OCC3CC3)C[C@H]2C1	11.9
Cc1nc(CCC(=O)NCC(N)=O)cc(C2CCNCC2)n1	-3.03
Cn1cc(C2=CCN(CCCC(=O)Nc3ccc(C#N)cc3)CC2)cn1	-6.84
O=C(c1cccc(F)c1)N1C[C@H]2CCCC(OCc3cccnc3)[C@H]2C1 (stereo not given in full)	8.21
CCSc1ncc(-c2nccn2CCN(C)C)cn1	2.41
CN(Cc1ccncc1)C1COC2(CCN(Cc3nccn3C)CC2)C1 (stereo not given)	-98.7
Cc1cnc(N2CCCOC(CN3CCCCC3)C2)nc1 (stereo not given)	-3.54
CSc1ccc(-c2nc(CN3CCC(NC(C)=O)C3)c(C)o2)cc1 (stereo not given)	1.24
CC(C)c1cc(C(=O)N2CCN(CC3CC3)[C@@H]3CS(=O)(=O)C[C@@H]32)on1	3.05
